Measurements from the EternaBench riboswitch data.

Test system: MS2 coat protein
Test: apparent Kd, MS2 coat protein; higher = weaker binding; RNA-MaP array; FMN 200 µM where present
In short: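 Stalled E. coli RNA polymerase transcribed the designs on Illumina sequencing-chip clusters. SNAP-549-labelled MS2 coat protein was titrated from 0.7 or 1.5 nM, doubling to 3 µM, without and then with constant ligand, in 100 mM Tris-HCl pH 7.5, 80 mM KCl, 4 mM MgCl2, BSA, DTT, yeast tRNA and Tween-20. Per-cluster binding curves were fitted to green signal normalised to red-channel RNA signal and control-cluster median Fmax. The apparent Kd is the median of the filtered fits.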

[1] = designed as: ON switch for flavin mononucleotide, no ligand
[2] = ligand present: flavin mononucleotide, designed as: ON switch for flavin mononucleotide
[3] = designed as: OFF switch for flavin mononucleotide, no ligand
[4] = ligand present: flavin mononucleotide, designed as: OFF switch for flavin mononucleotide

Sequence	apparent Kd [1]	apparent Kd [2]	apparent Kd [3]	apparent Kd [4]
GUGCAUACGUGAGGAUAUGUAUUAGAUAGUGGUACAGAAGGCAUGUCUGAUGACAUGAGGAUCACCCAUGUUGGCACAAUGCGC	0.0515 µM	0.0302 µM		
AGCGAACAGGCUAACAUGAGGAUCACCCAUGUGGACUCAUGGUAGGAUAUCGGGAAGGAGGAAACCGAGAAGGGCCGGUGAGCG	0.15 µM	0.0708 µM		
UUAUGUGGCGUAGGAUAUCAUUAGAUUUGUAAUUUAAUUGUAAUUUCCAUAUGAGAAGGACGUAUACAUGAGGAUCACCCAUGU			0.0148 µM	0.0177 µM
GGGAUUAAGGCAGGAUAUCCGGGUUGGCCUCGACAUGAGGAUCACCCAUGUGGAGAAGGGCCGACUGCUCGAAAGGCGGUCAAG			0.214 µM	0.0674 µM
GGAGCUCUCAUUAACAUGAGGAUCACCCAUGUCAAAAGACAUGAGGAUAUGGAUCCUAAUUGGAUCCAGAAGGCAUGGAGCUCC	1.07 µM	0.0543 µM		
AAUGUACUCGGAGGAUAUCCCACAUGAGGAUCACCCAUGUGGGUCACUGAUUCUCGUAUCGUCCGGGAGAAGGCCGAGAACUGA			0.0346 µM	0.111 µM
UGUCGGAGCAGAGGAUAUUACAUGAGGAUCACCCAUGUAUGAACCAAUAGCUGGAGACAGCAAUGUAAGAAGGCUGCUCCGACA			0.0122 µM	0.171 µM
CUUGUUGUCGAGGAUAUGCACCAGCUCACUGACGCAGAAGGCGACACAUGAGGAUCACCCAUGUCAGUUCGCGU			0.0374 µM	0.225 µM
AUCAGCUCGUCAGGAUAUACGUCACUGCGUCAGCACUGUGGUAAGAUCACAUGAGGAUCACCCAUGUAGAAGGGACGAGCUGAU			0.0177 µM	0.172 µM
UGUUGUAUUACAGGAUAUCUAGAAUUUUUAUUUAGAGAAGGGUAUUCACAUGAGGAUCACCCAUGUAUAUACGAGGAAGUUGUG	0.0337 µM	0.0338 µM		
GGGUACAUCGGAGGAUAUCAUGUAUAGACAUGAGGAUCACCCAUGUCGUACGAGAGUACGGAGAUUGAGAAGGCCGAUGUACCG	0.0207 µM	0.0173 µM		
AACGUGUCAGGAUAUGCUGCUCGUCACGAAAGUGAUGAGUAGCAGAAGGGACAUGAGGAUCACCCAUGUAAAGA			0.153 µM	0.101 µM
AUCUGCUCGUCAGGAUAUACGUCACUGCGUCAGCAGUGUGGUAAGAUCACAUGAGGAUCACCCAUGUAGAAGGGACGAGCUGAU			0.0129 µM	0.268 µM
AAGAGCGAUUCUCCCUUCCUACAUGAGGAUCACCCAUGUACGAGAAGGCGCCGUGUAUACAACGGUGAGGAUAUCGUGCGUUAC			0.00464 µM	0.00491 µM
GAUAAGGAAGGAUAUGUGGCCUUAUACAUGAGGAUCACCCAUGUUACGACAUACCACUACACAGAAGGUCUAUUAC			0.0322 µM	0.0305 µM
AGCUACGUUUCGUAGCAGCUAGGUGAGGAUAUUCAAUUUUUCACAUGAGGAUCACCCAUGUAUGUGAAGAAGGCGCCUAGAAAU	0.0111 µM	0.00498 µM		
AUUUCCAGAGGAUAUGCGAGGGUGUACCUCUAACAGCGCAAACAUGAGGAUCACCCAUGUAGAAGGCUGAUCAU			0.0565 µM	0.0548 µM
UCCUUGUCCUGAGGAUAUCCGUGGUUCCCGAAAGGAGAAGGCAGGACAUGAGGAUCACCCAUGUACCCAGAAAACGUGCAGAGU			0.163 µM	0.273 µM
UCUGCUCGAGGAUAUACAUGAGGAUCACCCAUGUAACCCAGAAGCAUGGCCUCAGGAUGUAGAAGGCGACGCUA			0.0173 µM	0.0375 µM
GUAGCAUACAGAGGAUAUUCAAACGACAAAAGUCGACAUGAGGAUCACCCAUGUGGCGAAAGCCGGGAGAAGGCUGAAUGCUAC	0.015 µM	0.012 µM		
UCCGUGUGAGGAUAUUACGCUGUUCGGGAAACGCUCAUAGGUAAGAAGGCACAUGAGGAUCACCCAUGUCCAUA			0.0237 µM	0.0548 µM
UGGUACAUGGGAGGAUAUGGAGUGAAGACAUGAGGAUCACCCAUGUUAUAAAUGCCGAGAGGCAACUAGAAGGCCCAUGUACCU	0.0777 µM	0.0143 µM		
GAUGAGGUAGGAUAUACGAGAAUAUAGGGUAGAUAUAUAACACAUGAGGAUCACCCAUGUAGAAGGACCAGUAG			0.0384 µM	0.0899 µM
GCGGCUAGUGCAGGAUAUCGGCGCGUGUAGUGCCGAGAAGGGCACAUGAGGAUCACCCAUGUGAUCAAUCACUGCUAAGGCCGC			0.00526 µM	0.0054 µM
UACAGACAUGAGGAUCACCCAUGUAAGGAUAUCGGUACCGAUGGCAUAAUCUGCUCGGCGAGAAGGUACAGUGU			0.0226 µM	0.0249 µM
AAUUAACAUGAGGAUCACCCAUGUGAGGAUAUGGUAUUAUUUGGACAGUUAUGAUAUACCAGAAGGCACAAAUA			0.0326 µM	0.0459 µM
GUAGAGUAAGGAUAUGUAGAAUAGGAUAGAAUGGUUAGAAUGCAGAAGGUACAUGAGGAUCACCCAUGUAAUGU			0.0221 µM	0.0211 µM
GGUUGGCGAGGAUAUACAUGAGGAUCACCCAUGUGGUCCUGUGGCUGGUCAAACCUUUGUAGAAGGCGCGGGUC			0.236 µM	0.228 µM

Sequence	apparent Kd [1]	apparent Kd [2]	apparent Kd [3]	apparent Kd [4]
UUAUACGUUGAGGAUAUGCGACUUUUUUUAGUUGUAGAAGGCGAUACAUGAGGAUCACCCAUGUUUAUGGGCAU			0.166 µM	0.218 µM
AACGUGGCUUAGGAUAUUGCUACGCAAAAGUAACAAGAAGGAGGCACAUGAGGAUCACCCAUGUGAUUCGUUGA			0.0198 µM	0.0449 µM
GCCUCAGAAUUAAUUGUGAGAGGCAGAAGGCUAUAUCUCGUGUUAAACAUGAGGAUCACCCAUGUAGAGGAUAUGCUAUUACAG			0.0093 µM	0.0106 µM
UUAAAUCAUGUAGGAUAUGCAUGGCGAAGCUACGCAGAAGGACAUGAGGAUCACCCAUGUUCUGGCUACCGAGUUCGGUGGCAA			0.0207 µM	0.0833 µM
CAGCGGUGAGGAUAUACGUAGGUACAGAUCUGUGUGUUCCUACAUGAGGAUCACCCAUGUAGAAGGCAUGGCUG			0.043 µM	0.14 µM
CUAGCGUAUGUAGGAUAUCGGACUGUUUCAGUCUGAGAAGGACAUGAGGAUCACCCAUGUAUAGCUACGUGAGUAGCUCGCUAG			0.0204 µM	0.0324 µM
CGAUGUUAUGCAGGAUAUCUCUCUUGUUUGAGGAGAGAAGGGCAUAGGGAGACAUACGCCUUAUUACAUGAGGAUCACCCAUGU			0.00883 µM	0.008 µM
GUUGUUUGAGGAUAUACAUGAGGAUCACCCAUGUGUGUCCAUACGCGUGAGUCUUCGUGUAGAAGGCGGGCGGC			0.0137 µM	0.0147 µM
GCGUUGUACGAGAAGGCCAAUACAUGAGGAUCACCCAUGUUAAGUUGUUUUGGAGGAUAUCGAUCACAUUCAAUAAUGCAACGC			0.00671 µM	0.00577 µM
AUCAAUCACAUAGGAUAUAGAAUAUUAUAUUUUUACAUGAGGAUCACCCAUGUUUUAUUGGGAUUCUAGAAGGAUGAGUUAUUA	0.13 µM	0.118 µM		
AUCAGCUCGUCAGGAUAUACGUCACUGCUUCGGCAGUGUGGUAAGAUCACAUGAGGAUCACCCAUGUAGAAGGGACGAGCUGAA			0.0133 µM	0.259 µM
CACGUGUAAGGAUAUGACAAUGGUAUCUUCGGAUACCAUUGUCAGAAGGUACAUGAGGAUCACCCAUGUAACAC			0.0161 µM	0.0268 µM
UCACGGGACUAAGGAUAUAUGAGUACCAUUUACAUAGAAGGUAGAAUGUUAGAUCAUAAACUAAACAUGAGGAUCACCCAUGUU			0.0194 µM	0.0186 µM
UUUUAACAUGAGGAUCACCCAUGUGAGGAUAUCGAAAUUUAUAUUUAUAUUUAUAUAACGAGAAGGCACAUUUU			0.0724 µM	0.0876 µM
UUGAAUUUAAACAUGAGGAUCACCCAUGUGUCAUAGUUGACAUAGGAUAUGCUUAUACUUUGAAAGCAGAAGGAUGACGAUACU	0.0413 µM	0.0101 µM		
CAUUUCAUGUCAGGAUAUCCGCGCAGCUUCACGCACGAUAUAAGGGAGCUUGGAGAAGGGACAUGAGGAUCACCCAUGUGCCUC			0.0109 µM	0.026 µM
AUUUAGAGAGGAUAUAUAUUGUGAAACAUGAGGAUCACCCAUGUAAUAAUAUGGAUGUAAAUAGAAGGCUCAUUUA			0.0381 µM	0.0349 µM
UUUCCGCGAGGAUAUGCGGGUUGUGCUUUUCAUUUUUUAUAACAUGAGGAUCACCCAUGUAGAAGGUGCUUCUU			0.186 µM	0.166 µM
UCAGGCUUCGAGAAGGACAUGAGGAUCACCCAUGUUAAUUAGAAGCAGCCGUGAGGCUGCAUCAUGUAGGAUAUCGGAGUCUGC			0.00716 µM	0.0248 µM
AGCAUGUUUACAUGAGGAUCACCCAUGUUUUUUAAGGAUAUCAGAAGGUACAUUUUGAGUUAGAGUAAGGAUAUGAUAUAUGCG	0.0119 µM	0.00882 µM		
UUACGUCCCAUUUACAUGAGGAUCACCCAUGUCGAAAGACAUGAGGAUAUGCUACCUAAUUGGUAGCAGAAGGCAUGGACGUCG	0.662 µM	0.347 µM		
CACGUCAGGAAACGGAGCGGCCAACAUGAGGAUCACCCAUGUGAGGAUAUGCCUACUAAAAGUAGGCAGAAGGCGCAAUUGGCA			0.0291 µM	0.0399 µM
UUAUGCUGAGAGAAGGUUCAAACUACAUAUUGCAUACAUGAGGAUCACCCAUGUUGGUGAAUAAGAAAGGAUAUUUUACUGUAU			0.0866 µM	0.0631 µM
CGUCCACAUGAGGAUCACCCAUGUGAGGAUAUCGAUGUCCCAGGGCGGGUGCGGGACUCGAGAAGGCACUAGGU			0.0327 µM	0.0936 µM
GCCCUUCGUGGAAGGGCAAAAGGACAGGAUAUCGCUUAAACAUGAGGAUCACCCAUGUCCGUUAACGAGAAGGGUCGAAUAAAU	0.0642 µM	0.012 µM		
CAUAUACAGGGAGGAUAUAACAUGAGGAUCACCCAUGUGCAAUCCUCAAUGUUAGAAGGCCCAAUAGAAUCGCAAAAGGCAUCC			0.00851 µM	0.00496 µM
CUGUCCCAAGGAUAUACAUCAGUCCCAGGGUGCCGCAUAAGACAUGAGGAUCACCCAUGUAGAAGGUGGAGACC			0.0967 µM	0.0926 µM
